Results: ChEMBL document CHEMBL4190408 (J Med Chem, 2018)
In brackets after ≈: the same amount, converted by molar mass. Activity calls are given as the source filed them. The calls are words filed in the database; no cut-off is given here.

Tests used:
Salmonella typhimurium [1] = experiment: Genotoxicity in Salmonella typhimurium TA1535 up to 2000 uM after 2 days in presence or absence of liver S9 fraction by Ames test; type: toxicity, organism-based; conditions: salmonella enterica subsp. enterica serovar typhimurium, s9, 48 h
Procedure, shortened: (§1)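 Ames MPF format with Salmonella typhimurium TA98, TA100, TA1535, TA1537 and E. coli uvrA. Run with and without metabolic activation (S9), 2-day incubation, up to 2000 µM.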

[2] = Half life in Balb/c mouse at 1 mg/kg, iv; type: ADME, organism-based; conditions: Balb/c, in vivo
Procedure, shortened: (§2)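 Intravenous PK in male Balb/C mice, n=3, at 1 mpk. Vehicle was 30% DMA or 15% NMP, depending on the compound.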

[3] = Apparent clearance in Balb/c mouse at 10 mg/kg, po after 1 hr; type: ADME, organism-based; conditions: in vivo
[4] = Fraction unbound in mouse blood; type: ADME, tissue-based
[5] = Volume of distribution at steady state in Balb/c mouse at 1 mg/kg, iv; type: ADME, organism-based; conditions: Balb/c, in vivo, read-out: Vdss; procedure, shortened: as §2
[6] = Thermodynamic solubility of the compound in pH 7.4 solution after 90 mins by UVLC-MS analysis; type: physicochemical; conditions: pH 7.4 solution, pH 7.4; read-out: Therm_solubility
Mus musculus [7] = experiment: Unbound Cmax in Balb/c mouse at 10 mg/kg, po after 1 hr; type: ADME, organism-based; conditions: in vivo
in vitro [8] = conditions: mouse, liver microsomes
physchem [9] = conditions: pH 7.4 solution
Mus musculus [10] = experiment: Inhibition of allograft rejection in Balb/c mouse heterotopic cardiac transplantation model using C57BL/6 as cardiac donor assessed as long-term graft survival rate by measuring cardiac allograft function by daily palpitation at 5 mg/kg, po qd for 28 days; type: functional, organism-based; conditions: in the assay text read “for 14 days” for “for 28 days”
Procedure, shortened: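 Heterotopic cardiac allografts from C57BL/6 donors into Balb/C recipients. Recipients received 5 mpk as a homogeneous suspension in 0.1% Tween 80, 0.1% silicone antifoam, 1% methylcellulose (400 cps), or vehicle alone, by oral gavage once daily. Survival was compared with vehicle; rejection was indicated when the graft stopped beating.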

in vitro [11] = conditions: human, liver microsomes
[12] = Oral bioavailability in Balb/c mouse at 10 mg/kg after 1 hr; type: ADME, organism-based; conditions: Balb/c, in vivo
Procedure, shortened: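 Male Balb/C mice, n=3. Oral dose of 10 mpk as a homogeneous suspension of crystalline solid in 0.1% Tween 80, 0.1% silicone antifoam, 1% methylcellulose (400 cps) in water. I.v. dose of 1 mpk in 30% DMA or 15% NMP, depending on the compound. Bioavailability was extrapolated from the i.v./p.o. experiments.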

Salmonella typhimurium [13] = experiment: Genotoxicity in Salmonella typhimurium TA100 up to 2000 uM after 2 days in presence or absence of liver S9 fraction by Ames test; type: toxicity, organism-based; conditions: salmonella enterica subsp. enterica serovar typhimurium, s9, 48 h; procedure, shortened: as §1
Salmonella typhimurium [14] = experiment: Genotoxicity in Salmonella typhimurium TA1537 up to 2000 uM after 2 days in presence or absence of liver S9 fraction by Ames test; type: toxicity, organism-based; conditions: salmonella enterica subsp. enterica serovar typhimurium, s9, 48 h; procedure, shortened: as §1
physchem [15] = conditions: phosphate buffer, pH 7.4
Escherichia coli = experiment: Genotoxicity in Escherichia coli uvrA up to 2000 uM after 2 days in presence or absence of liver S9 fraction by Ames test; type: toxicity, organism-based; conditions: s9, 48 h; procedure, shortened: as §1
Mus musculus [16] = experiment: Unbound AUC in Balb/c mouse at 1 mg/kg, iv; type: ADME, organism-based; conditions: in vivo; procedure, shortened: as §2
Salmonella typhimurium [17] = experiment: Genotoxicity in Salmonella typhimurium TA98 up to 2000 uM after 2 days in presence or absence of liver S9 fraction by Ames test; type: toxicity, organism-based; conditions: salmonella enterica subsp. enterica serovar typhimurium, s9, 48 h; procedure, shortened: as §1
[18] = Clearance in Balb/c mouse at 1 mg/kg, iv; type: ADME, organism-based; conditions: Balb/c, in vivo; procedure, shortened: as §2
Mus musculus [19] = experiment: Unbound AUC (infinity) in Balb/c mouse at 10 mg/kg, po after 1 hr; type: ADME, organism-based; conditions: in vivo

half-life [2]: 1.4 h
CL/F [3]: 5.3 mL/min/kg
fraction unbound [4]: 0.09
Vd [5]: 0.6 L/kg
solubility thermodynamic at 1.5 h [6]: 110 µM (≈ 45.2 µg/mL)
fCmax (Mus musculus [7]): 2113 nM
microsomal CLint at 0.75 h, 3 µM (in vitro [8]): 6 µL/min/mg
solubility kinetic at 1.5 h (physchem [9]): > 350 µM
microsomal CLint at 0.75 h, 3 µM (in vitro [11]): 4 µL/min/mg
bioavailability [12]: 100%
logD at 1.5 h (physchem [15]): 1.47
fAUC (Mus musculus [16]): 0.684 µM·h
clearance [18]: 5 mL/min/kg
fAUC (Mus musculus [19]): 6.941 µM·h
Structure (SMILES): COc1ccc(NC(=O)N2CCN(c3nc(N)nc4c3cnn4C)[C@@H](C)C2)c(C)c1
Activity (Salmonella typhimurium [1]): Non-Toxic
Activity (Mus musculus [10]): Active
Activity (Salmonella typhimurium [13]): Non-Toxic
Activity (Salmonella typhimurium [14]): Non-Toxic
Activity (Escherichia coli): Non-Toxic
Activity (Salmonella typhimurium [17]): Non-Toxic
